Reference: paper PMC3180826 (ACS chemical neuroscience, 2010)
Changes are numbered by the printed parent chain. Several values for one entry are separate records, joined by “and”; a condition that tells them apart may be missing. Identical values can stand only once.

How the values were obtained:
Format in all cases: cell-based
[1] = target: T1, rM1 K392D/E397V/E401H (Rattus norvegicus, UniProt P08482, E397V/E401H/K392D); assay: Calcium mobilization, transiently transfected rM1 triple mutant CHO cells; details: compared with wt rM1
T1 sequence (P08482 1-460 K392D/E397V/E401H): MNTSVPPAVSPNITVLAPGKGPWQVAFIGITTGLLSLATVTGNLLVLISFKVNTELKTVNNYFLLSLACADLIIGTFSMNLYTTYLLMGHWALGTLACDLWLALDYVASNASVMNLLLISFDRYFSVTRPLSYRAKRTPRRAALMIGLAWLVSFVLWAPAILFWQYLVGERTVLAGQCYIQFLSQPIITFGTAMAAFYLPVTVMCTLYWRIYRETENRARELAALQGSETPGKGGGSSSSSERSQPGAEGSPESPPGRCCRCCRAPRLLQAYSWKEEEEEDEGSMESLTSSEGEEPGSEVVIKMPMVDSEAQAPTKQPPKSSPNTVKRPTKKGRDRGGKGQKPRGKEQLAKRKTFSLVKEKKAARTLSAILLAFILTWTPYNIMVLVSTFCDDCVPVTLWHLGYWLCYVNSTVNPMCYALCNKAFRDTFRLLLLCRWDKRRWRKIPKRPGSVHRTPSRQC
Outline: (§1)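 CHO-K1 cells were transiently transfected overnight at 37 °C with 10 μg of mutant rat M1 cDNA in pcDNA3.1+ using Fugene 6, then plated for the calcium assay. They were loaded with 2 μM Fluo-4 AM for 1 h at 37 °C in HEPES/probenecid-buffered HBSS, pH 7.4. Test compound dose–response series were added at 19 s. Calcium mobilization was measured as fluorescence increase over basal.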

[2] = target: T2, rM1 EE397/401DD (Rattus norvegicus, UniProt P08482, E397D/E401D); assay: Calcium mobilization, rM1 EE397/401DD double mutant CHO-K1 cells; details: compared with wt rM1 and triple mutant
T2 sequence (P08482 1-460 E397D/E401D): T1 sequence (P08482 1-460 K392D/E397V/E401H) with D392K, V397D, H401D

[3] = target: T3, rM1 E397D (Rattus norvegicus, UniProt P08482, E397D); assay: Calcium mobilization, rM1 E397D mutant CHO-K1 cells; details: compared with wt rM1
T3 sequence (P08482 1-460 E397D): T1 sequence (P08482 1-460 K392D/E397V/E401H) with D392K, V397D, H401E
Outline: as §1

[4] = target: T4, rM1 receptor (Rattus norvegicus, UniProt P08482); assay: Calcium mobilization assay, CHO-K1 cells stably expressing rM1
T4 sequence (P08482 1-460): T1 sequence (P08482 1-460 K392D/E397V/E401H) with D392K, V397E, H401E

[5] = target: hM3 (Homo sapiens, UniProt P20309); assay: Calcium mobilization assay, agonist mode, M3; details: up to 30 μM
Outline: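 CHO-K1 cells stably expressing hM2/Gqi5 or rM4/Gqi5 (6 × 10^4 cells/well), or hM3 or hM5 (5 × 10^4 cells/well), were cultured overnight at 37 °C in 5% CO2. Cells were loaded with 2 μM Fluo-4 AM for 1 h at 37 °C in HBSS with 20 mM HEPES and 2.5 mM probenecid, pH 7.4. Eight-point test compound concentration series were added at 19 s of a 130 s read. Calcium flux was read as fluorescence fold over basal.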

Sequence of hM3 (P20309 whole entry): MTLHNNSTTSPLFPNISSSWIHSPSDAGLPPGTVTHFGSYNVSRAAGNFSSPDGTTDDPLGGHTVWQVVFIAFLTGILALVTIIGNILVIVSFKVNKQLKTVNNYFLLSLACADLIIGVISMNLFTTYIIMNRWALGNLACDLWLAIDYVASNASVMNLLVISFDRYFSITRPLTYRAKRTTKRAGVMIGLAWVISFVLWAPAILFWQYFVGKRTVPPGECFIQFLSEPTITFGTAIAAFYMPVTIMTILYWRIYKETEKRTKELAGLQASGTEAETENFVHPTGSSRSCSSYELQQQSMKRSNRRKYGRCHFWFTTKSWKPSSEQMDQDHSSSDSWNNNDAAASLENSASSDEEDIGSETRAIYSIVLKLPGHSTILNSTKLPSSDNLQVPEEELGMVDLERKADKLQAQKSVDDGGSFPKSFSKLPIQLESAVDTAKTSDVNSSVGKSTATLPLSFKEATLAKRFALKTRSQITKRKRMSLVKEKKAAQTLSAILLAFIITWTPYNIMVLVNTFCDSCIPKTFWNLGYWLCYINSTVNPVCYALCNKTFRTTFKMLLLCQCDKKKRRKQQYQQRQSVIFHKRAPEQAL

CCOC(=O)N1CCC(NCCNC(=O)c2ccccc2)CC1 [VU0184670, ethyl 4-(2-benzamidoethylamino)piperidine-1-carboxylate]
functional response at K392D/E397V/E401H triple mutant [1]: almost completely ablated
functional potency and efficacy at EE397/401DD double mutant [2]: decrease the potency and efficacy further toward the levels observed with the triple mutant
functional potency at E397D mutant [3]: Not much potency appeared to be lost
EC50 [4]: 152 nM
ACh Max efficacy ([4]; rM1 CHO-K1, calcium mobilization): 85 % ACh Max and 85.01 % ACh Max
Schild analysis: shift of dose-response curve with increasing atropine ([4]; rM1 cells, fixed increasing concentrations of atropine): rightward shift with diminished efficacy
agonist activity at M3 [5]: no activity
